Molecules are shown by their SMILES.

Data on 25 compounds can be found in ChEMBL document CHEMBL2331353, “Synthesis and biological evaluation of some novel resveratrol amide derivatives as potential anti-tumor agents” (Eur J Med Chem, 2013).

Experiment [1] concerns the target T1, Prostaglandin G/H synthase 2 (Homo sapiens, UniProt P35354).
T1 sequence (P35354 whole entry): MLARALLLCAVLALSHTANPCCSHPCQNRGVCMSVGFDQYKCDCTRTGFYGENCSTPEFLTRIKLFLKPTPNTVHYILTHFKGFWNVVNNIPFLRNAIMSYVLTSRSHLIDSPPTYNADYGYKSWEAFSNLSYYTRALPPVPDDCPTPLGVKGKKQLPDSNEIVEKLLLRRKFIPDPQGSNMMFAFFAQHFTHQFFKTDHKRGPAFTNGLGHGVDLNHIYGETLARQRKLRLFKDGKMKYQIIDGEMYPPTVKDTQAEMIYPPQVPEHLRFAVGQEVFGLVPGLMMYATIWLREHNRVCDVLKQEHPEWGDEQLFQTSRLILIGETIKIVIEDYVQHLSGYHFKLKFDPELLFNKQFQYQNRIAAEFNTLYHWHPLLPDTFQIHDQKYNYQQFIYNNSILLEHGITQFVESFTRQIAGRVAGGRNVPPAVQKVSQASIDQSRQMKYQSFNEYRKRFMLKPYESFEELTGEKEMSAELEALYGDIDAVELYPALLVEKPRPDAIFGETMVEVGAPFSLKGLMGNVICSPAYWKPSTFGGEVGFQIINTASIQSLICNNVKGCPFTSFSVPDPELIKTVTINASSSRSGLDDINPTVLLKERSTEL
Nature of the experiment: Inhibition of COX-2 (unknown origin) by chemiluminescence assay.

Experiment [2] has as its target T2, Prostaglandin G/H synthase 2 (Mus musculus, UniProt Q05769).
T2 sequence (Q05769 whole entry): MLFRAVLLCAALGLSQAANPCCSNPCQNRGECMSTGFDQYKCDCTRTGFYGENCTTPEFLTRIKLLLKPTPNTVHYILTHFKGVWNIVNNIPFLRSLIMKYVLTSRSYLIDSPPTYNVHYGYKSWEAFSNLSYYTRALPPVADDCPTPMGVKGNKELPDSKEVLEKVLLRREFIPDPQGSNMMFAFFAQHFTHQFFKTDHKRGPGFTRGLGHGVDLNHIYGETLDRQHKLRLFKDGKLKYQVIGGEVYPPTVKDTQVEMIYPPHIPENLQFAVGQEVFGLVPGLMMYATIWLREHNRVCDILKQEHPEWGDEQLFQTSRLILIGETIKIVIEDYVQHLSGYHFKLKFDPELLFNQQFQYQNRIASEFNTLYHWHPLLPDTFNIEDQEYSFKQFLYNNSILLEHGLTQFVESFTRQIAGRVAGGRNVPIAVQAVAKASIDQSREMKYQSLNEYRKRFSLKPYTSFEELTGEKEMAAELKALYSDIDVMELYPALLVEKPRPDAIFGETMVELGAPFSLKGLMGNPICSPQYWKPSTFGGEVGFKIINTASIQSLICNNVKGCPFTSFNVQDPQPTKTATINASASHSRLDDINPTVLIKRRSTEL
The experiment can be described thus: Inhibition of COX-2 in mouse RAW264.7 cells assessed as decrease in LPS-induced PGE2 production. The experiment is classed as cell-based.

In a further experiment the test system is MCF7. The experiment can be described thus: Antitumor activity against human MCF7 cells assessed as inhibition of cell proliferation after 48 hrs by MTT assay. The format is functional, cell-based. The settings on record: MCF7, 48 h. The procedure, abridged:
(§1)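 Cells grown to log phase in RPMI 1640 with 10% FBS, seeded at 2×10^4 cells/mL and preincubated 24 h at 37 °C, 5% CO2. Compounds at preset concentrations added (6 wells), celecoxib as positive reference, 48 h exposure. MTT (2.5 mg/mL in PBS) for 4 h, then SDS/isobutanol/HCl extraction overnight at 37 °C. OD read at 570 nm. Triplicate wells per concentration, at least three independent runs.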
On the technique in general: Tetrazolium dyes change colour on reduction, which living cells bring about.

Another experiment relates to A549. Nature of the experiment: Antitumor activity against human A549 cells assessed as inhibition of cell proliferation after 48 hrs by MTT assay. The experiment is classed as functional, cell-based. The settings on record: A549, 48 h. The procedure, abridged: as §1
The next experiment deals with B16-F10. The experiment can be described thus: Antitumor activity against mouse B16F10 cells assessed as inhibition of cell proliferation after 48 hrs by MTT assay. The experiment is classed as functional, cell-based. The settings on record: B16-F10, 48 h. The procedure, abridged:
as §1

Experiment [3] addresses Prostaglandin G/H synthase 1 (Homo sapiens, UniProt P23219). The experiment can be described thus: Inhibition of COX-1 (unknown origin) by chemiluminescence assay.

Prostaglandin G/H synthase 1, sequence (P23219 whole entry): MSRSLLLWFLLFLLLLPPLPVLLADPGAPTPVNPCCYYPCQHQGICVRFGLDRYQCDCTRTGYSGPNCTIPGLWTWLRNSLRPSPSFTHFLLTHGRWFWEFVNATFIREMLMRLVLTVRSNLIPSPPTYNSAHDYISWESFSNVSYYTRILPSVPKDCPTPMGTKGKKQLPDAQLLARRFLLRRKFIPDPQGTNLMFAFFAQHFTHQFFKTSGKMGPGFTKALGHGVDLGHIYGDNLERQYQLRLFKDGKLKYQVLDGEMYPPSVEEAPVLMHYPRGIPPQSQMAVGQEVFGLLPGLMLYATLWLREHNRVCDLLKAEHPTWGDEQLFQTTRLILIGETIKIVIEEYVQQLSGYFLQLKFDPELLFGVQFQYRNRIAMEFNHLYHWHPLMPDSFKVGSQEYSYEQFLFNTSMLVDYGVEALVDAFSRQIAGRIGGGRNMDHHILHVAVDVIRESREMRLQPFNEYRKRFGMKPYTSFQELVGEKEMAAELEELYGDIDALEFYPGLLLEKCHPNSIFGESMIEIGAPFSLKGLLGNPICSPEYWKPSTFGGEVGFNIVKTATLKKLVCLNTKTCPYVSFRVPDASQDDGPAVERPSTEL

Turning to `CCCNC(=O)/C=C/c1c(/C=C/c2ccc(OC)cc2)cc(OC)cc1OC`, the IC50 – broadly, the midpoint of a concentration-inhibition curve – is 6.75 µM in experiment [1]; 2.08 µM in experiment [2]; 5.61 µM with MCF7; 5.17 µM in the experiment with A549; 9.08 µM in the experiment on B16-F10; more than 50 µM in experiment [3].

`COc1ccc(/C=C/c2cc(OC)cc(OC)c2/C=C/C(=O)N(C)C)cc1`: the IC50 in experiment [1] is 13 µM; in experiment [2], 4.36 µM; with MCF7, 6.86 µM; with A549, 6 µM; in the experiment with B16-F10, 5.78 µM; in experiment [3] it was more than 50 µM.

With `CCNC(=O)/C=C/c1c(/C=C/c2ccc(OC)cc2)cc(OC)cc1OC`, the IC50 in experiment [1] came out at 12.4 µM; in experiment [2], 7.06 µM; in the experiment on MCF7 it was 7.06 µM; with A549, 7.86 µM; with B16-F10, 6.99 µM; in experiment [3], 35.4 µM.

As for `COc1ccc(/C=C/c2cc(OC)cc(OC)c2/C=C/C(=O)NCCCN2CCOCC2)cc1`, the IC50 is 8.92 µM in experiment [1]; 3.68 µM in experiment [2]; 4.15 µM with MCF7; 4.22 µM with A549; 6.83 µM in the experiment on B16-F10; more than 50 µM in experiment [3].

As to `COc1ccc(/C=C/c2cc(OC)cc(OC)c2/C=C/C(=O)N2CCCC(C)C2)cc1` (stereo not given), the IC50 in experiment [1] was 7.09 µM; in experiment [2], 3.16 µM; in the experiment on MCF7, 11.9 µM; in the experiment on A549, 5.82 µM; in the experiment on B16-F10 it was 8.25 µM; in experiment [3], more than 50 µM.

For `COc1ccc(/C=C/c2cc(OC)cc(OC)c2/C=C/C(=O)NCc2ccco2)cc1`, the IC50 came to 9.67 µM in experiment [1]; 3.15 µM in experiment [2]; 5.42 µM with MCF7; 6.42 µM in the experiment with A549; 10.1 µM with B16-F10; 29.1 µM in experiment [3].

For `COc1ccc(/C=C/c2cc(OC)cc(OC)c2/C=C/C(=O)Nc2cc(OC)c(OC)c(OC)c2)cc1`, the IC50 is 6.66 µM in experiment [1]; 2.1 µM in experiment [2]; 7.01 µM in the experiment on MCF7; 5.14 µM with A549; 8.15 µM in the experiment with B16-F10; more than 50 µM in experiment [3].

As for `COc1ccc(/C=C/c2cc(OC)cc(OC)c2/C=C/C(=O)N2CCC(c3ccccc3)CC2)cc1`, the IC50 in experiment [1] was 8.57 µM; in experiment [2], 3.55 µM; in the experiment on MCF7, 4.23 µM; in the experiment on A549, 6.69 µM; in the experiment on B16-F10, 9.18 µM; in experiment [3] it was more than 50 µM.

Consider `C#CCNC(=O)/C=C/c1c(/C=C/c2ccc(OC)cc2)cc(OC)cc1OC`, for which the IC50 in experiment [1] was 9.08 µM; in experiment [2], 5.08 µM; with MCF7, 4.56 µM; with A549, 6.93 µM; in the experiment on B16-F10, 8.28 µM; in experiment [3] it was more than 50 µM.

As for `CCN(CC)C(=O)/C=C/c1c(/C=C/c2ccc(OC)cc2)cc(OC)cc1OC`, the IC50 is 4.67 µM in experiment [1]; 2.15 µM in experiment [2]; 6.55 µM with MCF7; 3.35 µM in the experiment on A549; 3.98 µM in the experiment on B16-F10; more than 50 µM in experiment [3].

For the compound `COc1ccc(/C=C/c2cc(OC)cc(OC)c2/C=C/C(=O)NC2CC2)cc1`, the IC50 is 13 µM in experiment [1]; 7.05 µM in experiment [2]; 3.94 µM in the experiment on MCF7; 8.81 µM with A549; 10.2 µM in the experiment with B16-F10; more than 50 µM in experiment [3].

Regarding `CCC(C)NC(=O)/C=C/c1c(/C=C/c2ccc(OC)cc2)cc(OC)cc1OC` (stereo not given), the IC50 in experiment [1] is 4.56 µM; in experiment [2] it was 2.09 µM; with MCF7, 3.43 µM; in the experiment on A549, 3.95 µM; in the experiment on B16-F10 it was 4.38 µM; in experiment [3], more than 50 µM.

Turning to `COc1ccc(/C=C/c2cc(OC)cc(OC)c2/C=C/C(=O)O)cc1`, the IC50 in experiment [1] was 6.89 µM; in experiment [2], 3.01 µM; in the experiment on MCF7, 6.1 µM; in the experiment with A549, 5.46 µM; with B16-F10 it was 6.78 µM; in experiment [3] it was more than 50 µM.

As to `COc1ccc(/C=C/c2cc(OC)cc(OC)c2/C=C/C(=O)NC(C)(C)C)cc1`, the IC50 in experiment [1] is 11.1 µM; in experiment [2], 5.29 µM; in the experiment on MCF7 it was 13.6 µM; with A549, 8.67 µM; in the experiment with B16-F10 it was 7.98 µM; in experiment [3], more than 50 µM.

For the compound `COc1ccc(/C=C/c2cc(OC)cc(OC)c2/C=C/C(=O)NCCCl)cc1`, the IC50 in experiment [1] is 1.36 µM; in experiment [2], 0.45 µM; in the experiment with MCF7, 2.3 µM; with A549, 2 µM; in the experiment on B16-F10, 3.45 µM; in experiment [3], 32.3 µM.

For the compound `COc1ccc(/C=C/c2cc(OC)cc(OC)c2/C=C/C(=O)N2CCSCC2)cc1`, the IC50 came out at 8.01 µM in experiment [1]; 3.18 µM in experiment [2]; 2.76 µM in the experiment with MCF7; 5.4 µM in the experiment on A549; 8.1 µM in the experiment with B16-F10; 45.2 µM in experiment [3].

For the compound `COc1ccc(/C=C/c2cc(OC)cc(OC)c2/C=C/C(=O)N2CCC(C)CC2)cc1`, the IC50 was 10.3 µM in experiment [1]; 8.09 µM in experiment [2]; 6.45 µM in the experiment on MCF7; 7.2 µM with A549; 7.76 µM in the experiment with B16-F10; more than 50 µM in experiment [3].

Regarding `CCCCCCN(CCCCCC)C(=O)/C=C/c1c(/C=C/c2ccc(OC)cc2)cc(OC)cc1OC`, the IC50 in experiment [1] is 9.08 µM; in experiment [2], 3.1 µM; in the experiment with MCF7 it was 4.03 µM; in the experiment with A549 it was 5.34 µM; in the experiment on B16-F10, 8.02 µM; in experiment [3] it was more than 50 µM.

For `COc1ccc(/C=C/c2cc(OC)cc(OC)c2/C=C/C(=O)NCCCCl)cc1`, the IC50 in experiment [1] was 1.27 µM; in experiment [2], 0.39 µM; in the experiment on MCF7, 1.98 µM; in the experiment with A549, 1.98 µM; in the experiment with B16-F10 it was 2.78 µM; in experiment [3] it was 38.4 µM.

In the case of `CCCCCCCCNC(=O)/C=C/c1c(/C=C/c2ccc(OC)cc2)cc(OC)cc1OC`, the IC50 in experiment [1] is 20.1 µM; in experiment [2], 13.8 µM; in the experiment with MCF7, 4.28 µM; in the experiment on A549, 8.66 µM; with B16-F10, 8.06 µM; in experiment [3] it was more than 50 µM.

With `CCCN(CCC)C(=O)/C=C/c1c(/C=C/c2ccc(OC)cc2)cc(OC)cc1OC`, the IC50 in experiment [1] turned out to be 8.06 µM; in experiment [2], 3.88 µM; in the experiment on MCF7, 2 µM; with A549 it was 5.58 µM; with B16-F10, 5.98 µM; in experiment [3] it was 45.9 µM.

Consider `Cc1ccc(-c2cc(C(F)(F)F)nn2-c2ccc(S(N)(=O)=O)cc2)cc1` [CELECOXIB], for which, in the experiment on A549, the IC50 came out at 15.6 µM.

As to `COc1ccc(/C=C/c2cc(OC)cc(OC)c2/C=C/C(=O)N2CC(C)CC(C)C2)cc1` (stereo not given), the IC50 in experiment [1] was determined as 1.98 µM; in experiment [2] it was 0.58 µM; in the experiment with MCF7 it was 1.57 µM; with A549, 2.27 µM; with B16-F10, 3.26 µM; in experiment [3], 45.1 µM.

Take `CCCCCN(CCCCC)C(=O)/C=C/c1c(/C=C/c2ccc(OC)cc2)cc(OC)cc1OC`: the IC50 in experiment [1] is 16.4 µM; in experiment [2] it was 7.19 µM; with MCF7 it was 6.13 µM; in the experiment with A549 it was 7.49 µM; with B16-F10, 9.27 µM; in experiment [3] it was more than 50 µM.

As for `CCCCCCNC(=O)/C=C/c1c(/C=C/c2ccc(OC)cc2)cc(OC)cc1OC`, the IC50 in experiment [1] stood at 8.99 µM; in experiment [2] it was 5.01 µM; in the experiment with MCF7, 5.53 µM; in the experiment with A549, 6.23 µM; in the experiment on B16-F10 it was 7.18 µM; in experiment [3], 34.7 µM.
